Source: PubChem BioAssay (several laboratories)
An excerpt weighted towards active compounds, which were near 1.3% of everything screened.
Yeast lifespan up = compounds extending yeast replicative lifespan, primary screen, S. cerevisiae, OD615; S. cerevisiae growth with nicotinamide; deaD strain in restrictive glucose medium; inhibition of the nicotinamide effect, % at 10 µM; actives 0.68% (n = 130,000); AID 775, 2007;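 active means inhibition above a set limit, placed 3 SD over the median of all compounds, cut at about 26% in these data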;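 further: 0% = nicotinamide-treated wells and 100% = cells grown without nicotinamide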
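assay system = DeaD-strain S. cerevisiae | measured by = absorbance at 615 nm | probe or stimulus = nicotinamide 1.5 mM | buffer or medium = CSMM-D glucose medium, restrictive | times = 48 h at 30 °C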
Efa HMGR inh = inhibitors of E. faecalis class II HMGR, primary screen, biochemical, Enterococcus faecalis; HMG-CoA reductase (Enterococcus faecalis, mvaE); purified E. faecalis HMGR, NADPH absorbance 340 nm kinetic; inhibition, % at 10 µM; actives 0.41% (n = 190,000); AID 1066, 2008;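 active means inhibition above a set limit, the median over all tested compounds plus 3 SD, cut at about 9.5% in these data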;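 further: enzyme runs in reverse so mevalonate oxidation gives rising NADPH absorbance; 0% = complete reaction with DMSO and 100% = background rate lacking mevalonate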
Yeast growth inh = growth inhibitors of yeast BB579 in restrictive medium, primary screen, yeast lifespan-shortening project, S. cerevisiae; actives 0.51% (n = 140,000); inhibition, % at 10 µM; OD615, 48 h;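 active means inhibition above a set limit, 3 SD over the mean compound inhibition, cut at about 44% in these data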
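controls = amphotericin B 10 µg/mL, positive | assay system = DeaD yeast strain BB579 | schedule = 48 h compound exposure at 30 °C after 4 h preincubation | detection = OD615 turbidity measurement | medium = restrictive CSMM-D medium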
sdo1 growth = growth rescue of sdo1-depleted yeast, primary screen, S. cerevisiae, bone marrow failure model; S. cerevisiae sdo1-depleted JHY4D growth rescue, OD600 30 h; active compounds read high; pdr5 snq2 efflux-pump mutant strain; z-score at 10 µM; actives 0.21% (n = 140,000); AID 817, 2007;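 active means z-score above 3 at both the 24 hr and the 30 hr optical density reads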;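 further: z-score against mean and SD of all compound wells on the same plate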
* hit, by the source's call; nt = no result given.

SMILES	Yeast lifespan up	Efa HMGR inh	Yeast growth inh	sdo1 growth
C/C(=N\NC(=O)c1cccnc1)c1c(O)cc(C)oc1=O	42.0*	1.6	-22.1	0.49
O=C(Oc1ccc(Cl)c2cccnc12)c1ccco1	-18.4	-4.6	96.1*	-2.76
Cc1ccc(S(=O)(=O)N(C#N)c2nc(C)cc(C)n2)cc1	-6.5	0.5	-11.7	0.71
COc1ccc(NC(=O)N2CCN(c3ccc([N+](=O)[O-])cc3)CC2)cc1OC	nt	-0.6	nt	nt
COC(=O)/C=C1\OC(c2ccccc2)=CC1=O	38.0*	3.0	-14.7	-0.9
COc1ccc(S(=O)(=O)N2CCCC(C(F)(F)F)C2)cc1 (centres undefined)	nt	-7.6	nt	nt
COc1ccc(C(=O)N2CCCC2)cc1	-7.7	-1.0	17.1	-0.43
CC(=O)NS(=O)(=O)c1ccc(N=c2ssc3c2-c2ccc(C)cc2NC3(C)C)cc1	-1.8	-4.9	-11.6	-0.29
CCOC(=O)c1sc(=S)n(-c2cc(F)ccc2F)c1N	-9.9	-4.3	45.2*	1.71
CCOC(=O)c1c(C)oc2c1c(C(c1ccccc1)N1CCOCC1)c(O)c1ccccc12 (centres undefined)	23.9	-3.8	-22.7	-2.63
COC(=O)/C(=C/c1cn(C)c2ccccc12)[N+](=O)[O-]	74.1*	-0.7	-61.1	-0.94
O=C(Oc1ccc(=O)n(-c2ccccc2)n1)c1ccccc1	35.9*	-3.1	-52.2	0.09
Cc1ccc(C(=O)Nc2nc3ccccc3s2)s1	-21.7	-5.8	-20.7	-0.51
Cc1ccc(Cc2cnc(N3C(=N)SC(C)C3=O)s2)cc1 (centres undefined)	nt	-1.0	nt	nt
S=C(Nc1ccccc1Cl)N(Cc1ccccc1)Cc1ccccn1	nt	-5.4	nt	nt
CC(=O)/C(=N\Nc1ccc(C)cc1)N1CCOCC1	-13.3	-2.1	92.3*	-0.88
Oc1cc(-c2ccccc2)c2ccccc2c1	-7.6	-4.1	97.2*	-1.89
COc1cc(Br)cc(-c2nc3c(c(=O)[nH]c(=O)n3Cc3ccccc3)n2C)c1O	63.3*	-0.5	-42.8	-0.17
CCc1cc2c(=O)[nH]c(-c3ccccn3)nc2s1	-5.7	-1.7	78.3*	-1.27
CN1C(=O)/C(=N/OC(=O)c2ccccc2)c2ccccc21	-14.2	-0.8	100.3*	-3.12
CC(=O)Nc1ccc(N=Cc2c(O)c(C(=O)Nc3ccccc3)cc3ccccc23)cc1	nt	3.4	nt	nt
CCCC(=Nc1ccccc1OC)C1=C(O)CC(c2ccccc2)CC1=O (centres undefined)	58.7*	-0.2	-20.0	-1.47
N/C(Cc1ccc(Cl)cc1)=N\OC(=O)c1ccccc1	-12.9	-1.0	96.3*	-1.77
CCOP(=O)(OCC)C(Nc1ccc(OC)cc1)c1ccco1 (centres undefined)	nt	-1.7	nt	nt
COc1cc(C(=O)NC(C(=O)Nc2cccc(C(C)=O)c2)C(C)C)cc(OC)c1OC (centres undefined)	nt	-3.5	nt	nt
SMILES	Yeast lifespan up	Efa HMGR inh	Yeast growth inh	sdo1 growth
CCc1cccc2c(C(=O)COC(=O)c3ccc([N+](=O)[O-])s3)c[nH]c12	-9.3	-10.3	98.1*	-2.06
CCOC(=O)C1C(=O)NC(SCC(=O)Nc2nccs2)=C(C#N)C1c1ccccc1OCC (centres undefined)	27.0*	-1.2	-10.1	-0.56
O=C(Cc1cccs1)Nc1cccc(C(=O)Nc2ccc(C(=O)O)cc2)c1	nt	-6.6	nt	nt
CC(/C=C1\SC(=S)N(CCCC(=O)Nc2ccc(C(=O)O)cc2)C1=O)=C\c1ccccc1	9.6	5.7	-50.4	-0.13
Cn1cccc1C(=O)OCC(=O)N1c2ccccc2NC(=O)C1(C)C	nt	-2.5	nt	nt
Cc1cc(Cl)ccc1OCC(=O)NCC(=O)N/N=C/c1ccco1	nt	3.1	nt	nt
Cc1ccc(NS(=O)(=O)c2ccc(OCC(=O)NCC3CCCO3)cc2)cc1 (centres undefined)	nt	-2.9	nt	nt
OC(CNCCC1C=Nc2ccccc21)Cn1c2ccc(Cl)cc2c2cc(Cl)ccc21 (centres undefined)	-11.6	-4.7	99.2*	-1.72
O=S(=O)(NCc1ccccn1)c1ccc(Cl)c(C(F)(F)F)c1	nt	1.6	nt	nt
CSCCC1COC(c2cccs2)=N1 (centres undefined)	nt	-3.4	nt	nt
COc1cccc(/C=C2/SC(=O)N(C)C2=O)c1OCc1ccc(C(=O)O)cc1	nt	10.5*	nt	nt
O=C(NNc1ccccn1)C(c1ccccc1)c1ccccc1	nt	-2.4	nt	nt
O=C(O)c1cc2nc(-c3ccccc3)cc(C(F)(F)F)n2n1	56.8*	-3.7	28.8	0.26
CCCNC(=O)CCC(NS(=O)(=O)c1ccc(C)cc1)C(=O)NCCC (centres undefined)	79.8*	5.2	-33.4	0.58
CC(/C=C1\SC(=O)N(CCCC(=O)O)C1=O)=C\c1ccccc1	29.2*	-5.8	-17.6	0.09
CCCc1cc(=O)oc2cc(C)c(CN3CCCC3)c(O)c12	35.2*	-0.6	-21.4	0.39
CC(C)c1ccc(C2=C(O)c3ccccc3C(=O)C2=O)cc1	46.4*	-3.3	5.0	-1
O=C(Cn1cccc1C(=O)c1ccccc1)NCc1ccco1	-0.8	14.2*	-38.9	-0.08
CC1(C)C/C(=N\NC(=S)Nc2ccccc2F)c2cc(O)ccc2O1	nt	1.4	nt	nt
CCc1c(C(=O)NCCc2ccc(OC)c(OC)c2)[nH]c(C)c1C(C)=O	47.4*	-4.5	-28.1	0.01
COC(=O)c1ccc(N2C(=O)Nc3ccccc3N2O)cc1	nt	-4.0	nt	nt
O=C(CNC(=O)c1ccccc1F)Nc1ccccc1C(F)(F)F	nt	-5.5	nt	nt
Clc1ccc2nnnc(-c3ccccc3)c2c1	2.5	1.2	45.5*	-2.29
CN(C)/C=C/C1=CC(=O)CC(C)(C)C1	nt	-5.0	nt	nt
Cc1cc(C)c(S(=O)(=O)c2ccccc2)c(OC(=O)c2c(Cl)cc(Cl)cc2Cl)n1	-0.5	2.1	-83.6	-2.13
SMILES	Yeast lifespan up	Efa HMGR inh	Yeast growth inh	sdo1 growth
c1ccc(-n2c(-c3ccco3)nnc2-c2ccco2)cc1	-9.4	-2.8	47.5*	0.45
Cc1ccc(S(=O)(=O)/N=C2/C=C(Sc3ncn[nH]3)C(=O)c3ccccc32)cc1	-0.2	-3.3	14.1	-0.92
CCCCCC(=O)NCc1c(C(F)(F)F)nn(C)c1N1CCOCC1	nt	-3.0	nt	nt
O=C(O)CCCN1C(=O)/C(=C\c2ccco2)SC1=S	nt	11.7*	nt	nt
CC1(C)CC(C)(c2ccc(O)cc2O)N(c2ccc3ccccc3c2)C(=S)N1 (centres undefined)	nt	5.7	3.9	-0.55
O=C(OCc1cnc(Cl)s1)c1ccccc1Cl	-8.1	-1.8	-35.8	-0.92
COc1ccc(OC)c(C2C(C(C)=O)=C(O)C(=O)N2Cc2cccnc2)c1 (centres undefined)	81.7*	4.6	-26.5	1.15
c1cc(C2CCN(Cc3nc(-c4ccc5c(c4)OCO5)no3)CC2)ccn1	nt	-0.7	nt	nt
COc1ccc2nc(SCC(=O)Nc3nccs3)[nH]c2c1	nt	-11.4	nt	nt
Cc1ccc2c(c1)-c1[nH]c(=S)ncc1CS2	nt	-3.1	nt	nt
